This note sets out measurements from ChEMBL document CHEMBL1133527, “Exploring the structural basis of neurotoxicity in C(17)-polyacetylenes isolated from water hemlock” (J Med Chem, 2000).

Data set [1] deals with GABA-A receptor; anion channel. Description: Tested for inhibition of specific binding of [3H]-EBOB to GABA-Gated Chloride channels of Gamma-aminobutyric acid A receptor in rat brain cortex (Potency expressed as IC50). Type of data set: tissue-based. The essentials:
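Washed cortical membranes from SD rats (7 weeks), prepared in 50 mM Tris-HCl pH 7.4 and stored at -80 °C, equivalent to 5 mg tissue, incubated with 3 nM [3H]EBOB and test agent at 25 °C for 1 h. Bound ligand collected by filtration on polyethylenimine-treated GF/B filters and counted by scintillation. IC50 from dose-response curves run in duplicate.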

A further data set concerns Mus musculus. The data set is described as follows: Acute toxicity against mice after ip administration. Type of data set: organism-based. Particulars: in vivo.

Molecules are shown by their SMILES. A value given as a limit tells only on which side of the number the result lay.

In general, IC50 refers to the point on the concentration scale where inhibition reaches its midpoint. High values mean weaker potency, low ones greater potency. In data set [1], `C=C[C@@H](O)C#CC#C[C@@H](O)/C=C\CCCCCCC` [FALCARINDIOL] showed an IC50 greater than 10 µM. The compound also displayed an LD50 with Mus musculus greater than 200 mg kg-1 i.p.

Compound `CCC[C@@H](O)/C=C/C=C/C=C/C#CC#CCCCOC(C)=O` returned an IC50 in data set [1] of 1.1 µM. In the data set on Mus musculus, this compound gave an LD50 of 1.9 mg kg-1 i.p.

In data set [1], `CCCCCC(=O)/C=C/C=C/C#CC#CCCCO` came in with a 50% inhibitory concentration (IC50) greater than 10 µM. The LD50 with Mus musculus was greater than 25.8 mg kg-1 i.p.

In data set [1], `CCCCNC(=O)CCC#CC#C/C=C/C=C/C=C/[C@H](O)CCC` registered an IC50 greater than 10 µM. Further, the LD50 in the data set on Mus musculus is 4.9 mg kg-1 i.p.

In data set [1], `CCC[C@@H](O)/C=C/C=C/C=C/C#CC#CCCCO` [CICUTOXIN] had an IC50 of 0.54 µM. The same compound displayed an LD50 in the data set on Mus musculus of 2.8 mg kg-1 i.p.

Compound `C=C(C)[C@@H]1[C@H]2OC(=O)[C@@H]1[C@]1(O)C[C@H]3OC34C(=O)O[C@H]2[C@@]41C.CC(C)(O)[C@@H]1[C@H]2OC(=O)[C@@H]1[C@]1(O)C[C@H]3OC34C(=O)O[C@H]2[C@@]41C` (stereo not given in full) [PICROTOXIN] registered an IC50 in data set [1] of 1.31 µM.

For the compound `CCC[C@H](/C=C/C=C/C=C/C#CC#CCCCOC(C)=O)OC(C)=O`, the IC50 in data set [1] is greater than 10 µM. In the data set with Mus musculus, the LD50 was determined as 15.7 mg kg-1 i.p.

As for `CCCC(=O)CC/C=C/C=C/C#CC#CCCCO`, in data set [1], the IC50 came out at 3.64 µM. Also, in the data set on Mus musculus, the LD50 is 1.1 mg kg-1 i.p.

In the case of `CCCCCCC/C=C\[C@H](O)C#CC#CCCCO`, the IC50 in data set [1] worked out at 6.01 µM. In addition, the LD50 with Mus musculus is greater than 393 mg kg-1 i.p.

In data set [1], `CCC[C@@H](O)/C=C/C=C/C=C/C#CC#CCCC(=O)O` displayed a half-inhibitory concentration (IC50) of 0.3 µM. Also, the LD50 in the data set with Mus musculus was 0.76 mg kg-1 i.p.

As to `CCCCC[C@H](O)/C=C/C=C/C#CC#CCCCO`, the IC50 in data set [1] turned out to be 1.15 µM. The LD50 in the data set with Mus musculus came out at 9.5 mg kg-1 i.p.

Take `CCCCCCC/C=C\C(=O)C#CC#CCCCO`: the IC50 in data set [1] is greater than 10 µM. Besides, the LD50 with Mus musculus is listed as greater than 26 mg kg-1 i.p.

As for `CCCC#CC#C/C=C/C=C/[C@@H](O)CCCCC`, the 50% inhibitory concentration (IC50) in data set [1] was greater than 10 µM. This compound showed an LD50 with Mus musculus greater than 97.6 mg kg-1 i.p.

As for `CCCC(=O)/C=C/C=C/C=C/C#CC#CCCCO`, the IC50 in data set [1] was found to be 3.05 µM. The compound also gave an LD50 with Mus musculus of 7.6 mg kg-1 i.p.

Consider `CCCCC[C@H](O)/C=C/C=C/C#CCCCO`, for which the IC50 in data set [1] was greater than 10 µM. In the data set with Mus musculus, this compound registered an LD50 greater than 70.8 mg kg-1 i.p.

With `CCC[C@@H](O)/C=C/C=C/C=C/C#CC#CCCC(N)=O`, the IC50 in data set [1] was found to be 1.56 µM. Moreover, the LD50 in the data set with Mus musculus is 1.1 mg kg-1 i.p.

`CCC[C@@H](O)/C=C/C=C/C=C/C#CC#CCCC=O` showed an IC50 in data set [1] of 2.22 µM. In the data set on Mus musculus, this compound had an LD50 of 4.9 mg kg-1 i.p.

For `CCCCCCC/C=C\CC#CC#CCCCO`, the IC50 in data set [1] was greater than 10 µM. The compound also yielded an LD50 in the data set with Mus musculus greater than 24.6 mg kg-1 i.p.

Compound `CCC[C@@H](O)/C=C/C=C/C=C/C#CC#CCCC(=O)OC` registered an IC50 in data set [1] of 0.42 µM. Further, the LD50 in the data set on Mus musculus was found to be 1.6 mg kg-1 i.p.

`CCC[C@H](/C=C/C=C/C=C/C#CC#CCCCO)OC(C)=O`: the IC50 in data set [1] was greater than 10 µM. In the data set with Mus musculus, this compound yielded an LD50 of 2.8 mg kg-1 i.p.

As for `CCC[C@@H](O)/C=C/C=C/C=C/C#CC#CCCCOC`, the IC50 in data set [1] was 6.79 µM. In the data set with Mus musculus, this compound returned an LD50 of 10.6 mg kg-1 i.p.

For `CCC[C@H](/C=C/C=C/C=C/C#CC#CCCCOC)OC`, in data set [1], the IC50 is greater than 10 µM. In the data set on Mus musculus, this compound came in with an LD50 greater than 57.2 mg kg-1 i.p.

Take `CCCCCCC[C@H](O)/C=C/C#CC#CCCCO`: the concentration for half-maximal inhibition (IC50) in data set [1] was determined as 7.87 µM. This compound also displayed an LD50 with Mus musculus greater than 105 mg kg-1 i.p.

`CCCC(O)/C=C/C=C/C=C/C#CC#CCCCO` (stereo not given) yielded an IC50 in data set [1] of 2.01 µM. Moreover, the LD50 in the data set on Mus musculus is listed as 38.6 mg kg-1 i.p.

In the case of `CCCCCC(O)/C=C/C=C/C#CC#CCCCO` (stereo not given), the LD50 in the data set on Mus musculus worked out at 7.7 mg kg-1 i.p.

Regarding `CCCCCC/C=C/C=C/C#CC#CCCCO`, in data set [1], the half-inhibitory concentration (IC50) is greater than 10 µM. In the data set on Mus musculus, this compound registered an LD50 greater than 37.8 mg kg-1 i.p.
